Consider 12 molecules from ChEMBL document CHEMBL1121726, “Pyrazolopyrimidine nucleosides. 12. Synthesis and biological activity of certain pyrazolo[3,4-d]pyrimidine nucleosides related to adenosine” (1981).

Active and inactive are the calls of the source. No cut-off for these calls is given here.

Assay [1] has as its system L1210. Description: Increase in life span of tumor L1210 leukemic mice 1-5 days after 400 mg/kg administered. Type of assay: functional, Mus musculus. A digest of the protocol:
(§1)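 Mice bearing L1210 or P388 leukemia were injected with drug at the listed dose per injection on the listed days after tumor-cell inoculation. ILS was the percentage increase in life span of treated mice over untreated tumor-bearing controls.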

Assay [2] has as its system L1210. Description: Toxicity against L1210 leukemic cells 1-5 days after administration of 400 mg/kg of the compound; nt= No higher dose tested. Type of assay: functional, organism-based. On the set-up: dose 400 mg/kg. The following applies: Mus musculus. A digest of the protocol: (§2)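 Mice bearing L1210 or P388 leukemia were injected at the stated dose per injection on the listed days after tumor-cell inoculation. Host toxicity scores whether higher doses on the same schedule caused drug-induced shortening of life span: y = yes, n = no, nt = no higher dose tested.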

In assay [3] the test system is L1210. Description: Increase in life span of tumor L1210 leukemic mice 1-5 days after 25 mg/kg administered. Type of assay: functional, Mus musculus. A digest of the protocol: as §1
Assay [4] relates to L1210. Description: Number of mice surviving 1 day after 25 mg/kg administered; 2/12. Type of assay: functional, Mus musculus.
Assay [5] concerns L1210. Description: Toxicity against L1210 leukemic cells 1-5 days after administration of 25 mg/kg of the compound; Yes. On the set-up: dose 25 mg/kg. Type of assay: functional, organism-based. The following applies: Mus musculus. A digest of the protocol: as §2
The test system of assay [6] is P388. Description: Increase in life span of tumor P388 leukemic mice 1-9 days after 40 mg/kg administered. Type of assay: functional, Mus musculus. The procedure, abridged: as §1
Assay [7] relates to P388. Description: Toxicity against P388 leukemic cells 1-9 days after administration of 40 mg/kg of the compound; Yes. Format: functional, organism-based. On the set-up: dose 40 mg/kg. The following applies: Mus musculus. The procedure, abridged:
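Host toxicity was scored in leukemia-bearing mice as drug-induced shortening of life span when higher doses were given on the same schedule: y = yes, n = no, nt = no higher dose tested.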

In assay [8] the test system is L1210. Description: In vitro inhibition of growth of L1210 mouse leukemic cells. Format: functional. The settings on record: read-out: ID50 (the source's name). The procedure, abridged:
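L1210 cells grown in static suspension culture in Fischer's medium for leukemic cells of mice, exposed to a range of test-compound concentrations. Growth rate measured over 3 days.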

Assay [9] has as its system L1210. The experiment in a line: Increase in life span of tumor L1210 leukemic mice 1 day after 133 mg/kg administered. Type of assay: functional, Mus musculus. The procedure, abridged:
as §1

Assay [10] relates to L1210. The experiment in a line: Number of mice surviving 1 day after 133 mg/kg administered; 1/6. Type of assay: functional, Mus musculus.
Assay [11] concerns L1210. The experiment in a line: Toxicity against L1210 leukemic cells 1 day after administration of 133 mg/kg of the compound; No. Type of assay: functional, organism-based. On the set-up: dose 133 mg/kg. The following applies: Mus musculus. The procedure, abridged:
as §2

The subject of assay [12] is P388. Description: Increase in life span of tumor P388 leukemic mice 1-9 days after 25 mg/kg administered. Type of assay: functional, Mus musculus.
In assay [13] the test system is P388. Description: Toxicity against P388 leukemic cells 1-9 days after administration of 25 mg/kg of the compound; No. Format: functional, organism-based. On the set-up: dose 25 mg/kg. The settings on record: Mus musculus. The procedure, abridged:
as §2

For assay [14], the system named is P388 (Mus musculus). Description: Increase in life span of tumor P388 leukemic mice 1-9 days after 9.3 mg/kg administered.
Assay [15] concerns L1210. Description: Increase in life span of tumor L1210 leukemic mice 1-9 days after 3.12 mg/kg administered. Type of assay: functional, Mus musculus. The procedure, abridged:
as §1

In assay [16] the test system is L1210. Description: Toxicity against L1210 leukemic cells 1-9 days after administration of 3.12 mg/kg of the compound; Yes. Format: functional, organism-based. On the set-up: dose 3.12 mg/kg. The settings on record: Mus musculus. A digest of the protocol:
as §2

Assay [17] deals with P388. The experiment in a line: Increase in life span of tumor P388 leukemic mice 1-9 days after 3 mg/kg administered. Type of assay: functional, Mus musculus. The procedure, abridged: as §1
For assay [18], the system named is P388. Description: Toxicity against P388 leukemic cells 1-9 days after administration of 3 mg/kg of the compound; Yes. Type of assay: functional, organism-based. On the set-up: dose 3 mg/kg. The settings on record: Mus musculus. A digest of the protocol:
as §2

The subject of assay [19] is L1210. The experiment in a line: Increase in life span of tumor L1210 leukemic mice 1-9 day after 200 mg/kg administered. Format: functional, Mus musculus. A digest of the protocol:
as §1

Assay [20] has as its system L1210. Description: Toxicity against L1210 leukemic cells 1-9 days after administration of 200 mg/kg of the compound; Yes. Format: functional, organism-based. On the set-up: dose 200 mg/kg. The following applies: Mus musculus. The procedure, abridged: as §2
The test system of assay [21] is L1210. Description: Increase in life span of tumor L1210 leukemic mice 1-5 days after 100 mg/kg administered. Type of assay: functional. The following applies: Mus musculus. The procedure, abridged:
as §1

The subject of assay [22] is L1210. Description: […] against L1210 leukemic cells 1-5 days after administration of 100 mg/kg of the compound; Yes. On the set-up: dose 100 mg/kg. Format: functional, organism-based. The following applies: Mus musculus.
Assay [23] has as its system L1210. The experiment in a line: Increase in life span of tumor L1210 leukemic mice 1-5 days after 50 mg/kg administered. Format: functional, Mus musculus. The procedure, abridged:
as §1

The test system of assay [24] is L1210. Description: Toxicity against L1210 leukemic cells 1-5 days after administration of 50 mg/kg of the compound; Yes. Type of assay: functional, organism-based. On the set-up: dose 50 mg/kg. The settings on record: Mus musculus. A digest of the protocol:
as §2

Assay [25] has as its system L1210. The experiment in a line: Increase in life span of tumor L1210 leukemic mice 1-5 days after 200 mg/kg administered. Type of assay: functional, Mus musculus. The following applies: Mus musculus, L1210. A digest of the protocol: as §1
For assay [26], the system named is L1210. The experiment in a line: […] against L1210 leukemic cells 1-5 days after administration of 200 mg/kg of the compound; Yes. Format: functional, organism-based. The settings on record: Mus musculus. On the set-up: dose 200 mg/kg.
The subject of assay [27] is L1210. Description: Increase in life span of tumor L1210 leukemic mice 1-9 days after 200 mg/kg administered. Format: functional, Mus musculus. The procedure, abridged:
as §1

Assay [28] has as its system L1210. The experiment in a line: Increase in life span of tumor L1210 leukemic mice 1-5 days after 12.5 mg/kg administered. Type of assay: functional, Mus musculus. The procedure, abridged:
as §1

The subject of assay [29] is L1210. The experiment in a line: […] against L1210 leukemic cells 1-5 days after administration of 12.5 mg/kg of the compound; Yes. The following applies: Mus musculus.

Molecule `O=c1[nH]cnc2c1cnn2[C@@H]1O[C@H](CO)[C@@H](O)[C@H]1O` yielded an ILS in assay [1] of 2. Further, the Toxicity entry in assay [2] was “No higher dose tested”.
In the case of `N=C(N)c1nn(C2O[C@H](CO)[C@@H](O)[C@H]2O)c2ncnc(N)c12` (stereo partly drawn), the ILS in [3] is reported as 98; in assay [6] it was 29. The molecule also displayed a Cures in assay [4] of 2. The Toxicity result in assay [5] and in assay [7] was “Active” in each case.
For `Nc1ncnc2c1ncn2[C@@H]1O[C@H](CO)[C@@H](O)[C@H]1O` [ADENOSINE], the IC50 in [8] turned out to be 0.4 µM. In addition, the results for the ILS in [9], in assay [12] and in [14] were 48, 54 and 24, respectively. The molecule also showed a Cures in assay [10] of 1. In addition, the Toxicity result in [11] and in assay [13] was “Not toxic” each time.
Take `NC(=S)c1nn(C2O[C@H](CO)[C@@H](O)[C@H]2O)c2ncnc(N)c12` (stereo partly drawn): the ILS in [15] was determined as 46; in [17] it was 34. Further, the Toxicity result in [16] and in assay [18] was “Active” throughout.
`COC(=N)c1nn(C2O[C@H](CO)[C@@H](O)[C@H]2O)c2ncnc(N)c12` (stereo partly drawn): in [1], the ILS was determined as 64. Besides, the Toxicity entry in [2] was “No higher dose tested”.
`OC[C@H]1OC(n2ncc3c(NCc4ccccc4)ncnc32)[C@H](O)[C@@H]1O` (stereo partly drawn) yielded an ILS in assay [3] of 3. For the same molecule, the Toxicity entry in assay [5] is “Active”.
Turning to `OC[C@H]1OC(n2ncc3cncnc32)[C@H](O)[C@@H]1O` (stereo partly drawn), the IC50 in [8] was > 100 µM. For the same molecule, the ILS in assay [19] is recorded as -3. Moreover, in assay [20], the Toxicity entry is “Active”.
In the case of `C=CCSc1ncnc2c1cnn2C1O[C@H](CO)[C@@H](O)[C@H]1O` (stereo partly drawn), in [21], the ILS at 100 mg/kg is 2%. Also, the Toxicity entry in assay [22] was “Active”.
As to `CNc1ncnc2c1cnn2C1O[C@H](CO)[C@@H](O)[C@H]1O` (stereo partly drawn), in assay [8], the IC50 is > 100 µM. Moreover, in assay [23], the ILS turned out to be 4. In addition, in [24], the Toxicity entry was “Active”.
In the case of `O=[N+]([O-])c1ccc(CSc2ncnc3c2cnn3C2O[C@H](CO)[C@@H](O)[C@H]2O)cc1` (stereo partly drawn), in assay [25], the ILS at 200 mg/kg was 1%. Also, the Toxicity result in [26] is “Active”.
As to `NNc1ncnc2c1cnn2C1O[C@H](CO)[C@@H](O)[C@H]1O` (stereo partly drawn), the IC50 in assay [8] was found to be 60 µM. In assay [27], this molecule came in with an ILS of 12. Also, in assay [20], the Toxicity entry was “Active”.
Take `OC[C@H]1OC(n2ncc3c(NO)ncnc32)[C@H](O)[C@@H]1O` (stereo partly drawn): the IC50 in [8] stood at 10 µM. For the same molecule, in assay [28], the ILS came out at 14. The Toxicity result in assay [29] was “Active”.
